Assay results reported in ChEMBL document CHEMBL1140411, “Deoxyuridine triphosphate nucleotidohydrolase as a potential antiparasitic drug target” (J Med Chem, 2005).

Experiments:
[1] = biological target: T1, Deoxyuridine 5'-triphosphate nucleotidohydrolase, mitochondrial (Homo sapiens, UniProt P33316); experiment: Inhibitory constant against human deoxyuridine 5'-triphosphate nucleotidohydrolase expressed in Escherichia coli BL21 (DE3) cells
T1 sequence (P33316 whole entry): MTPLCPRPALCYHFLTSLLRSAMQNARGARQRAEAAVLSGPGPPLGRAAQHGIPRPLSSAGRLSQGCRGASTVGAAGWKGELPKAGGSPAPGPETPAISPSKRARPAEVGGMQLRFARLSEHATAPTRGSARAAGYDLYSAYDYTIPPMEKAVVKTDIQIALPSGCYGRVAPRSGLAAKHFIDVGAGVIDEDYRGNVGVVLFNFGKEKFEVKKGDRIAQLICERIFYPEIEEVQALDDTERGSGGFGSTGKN
Procedure, shortened: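 Human dUTPase expressed in E. coli BL21(DE3) and purified like the Plasmodium enzyme (phosphocellulose, then gel filtration). dUTP hydrolysis followed continuously by stopped-flow as pH-indicator absorbance (cresol red/bicine, 50:2000 µM, 573 nm). Apparent KM from integrated Michaelis-Menten fits at each inhibitor concentration; Ki from linear KMapp versus [I].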

L6 = experiment: In vitro cytotoxicity aganist rat skeletal myoblasts (L-6 cells) after 72 hours; format: functional, cell-based; conditions: L6, 72 h
Procedure, shortened: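 L-6 rat skeletal myoblasts seeded at 4 × 10^4 cells/mL in RPMI 1640 with 10% FBS and 2 mM L-glutamine. After 24 h, medium replaced with a serial drug dilution, then 72 h at 37 °C, 5% CO2. Alamar Blue added for a further 2-4 h. Fluorescence read at ex 536/em 588 nm. Run twice independently, in duplicate.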

[2] = tested on: Trypanosoma brucei rhodesiense; experiment: Inhibitory constant against Trypanosoma brucei rhodesiense upon incubation with the compound at 37 degrees C under a 5% CO2 atmosphere for 72 hours; format: functional, organism-based
Leishmania donovani = experiment: In vitro growth inhibitory activity against Leishmania donovani amastigotes at 37 degrees C under a 5% CO2 atmosphere for 96 hours; format: functional, organism-based
Procedure, shortened: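 Mouse peritoneal macrophages in RPMI 1640 with 10% heat-inactivated FBS, infected after 24 h with L. donovani amastigotes at 3:1 (amastigote:macrophage). Free amastigotes washed out at 4 h. Next day, drug-containing medium added for 96 h at 37 °C, 5% CO2. Slides methanol-fixed and Giemsa-stained. Percentage of infected macrophages scored microscopically versus control; IC50 by linear regression. Twice independently, in duplicate.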

Trypanosoma cruzi = experiment: In vitro growth inhibitory activity against Trypanosoma cruzi in rat L-6 cells upon incubation at 37 degrees C in 5% CO2 atmosphere for 4 days; format: functional, organism-based; conditions: L6, 96 h
Procedure, shortened: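 L-6 cells seeded at 2000 cells/well in RPMI 1640 with 10% FBS and 2 mM L-glutamine. After 24 h, 5000 T. cruzi Tulahuen C2C4 LacZ trypomastigotes added with serial drug dilutions, then 4 days at 37 °C, 5% CO2. CPRG/Nonidet substrate added and colour read at 540 nm after 2-4 h. IC50 from sigmoidal curve. Twice independently, in duplicate.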

[3] = biological target: T2, dUTP pyrophosphatase (Plasmodium falciparum 3D7) (UniProt Q8II92); experiment: Selectivity index for Plasmodium falciparum deoxyuridine 5'-triphosphate nucleotidohydrolase defined as (Ki Human)/(Ki Plasmodium falciparum)
T2 sequence (whole entry): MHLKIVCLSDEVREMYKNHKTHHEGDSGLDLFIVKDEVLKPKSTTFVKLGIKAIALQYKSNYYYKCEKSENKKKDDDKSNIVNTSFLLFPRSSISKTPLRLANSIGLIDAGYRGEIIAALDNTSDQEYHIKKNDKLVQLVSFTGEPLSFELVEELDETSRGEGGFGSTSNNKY
Procedure, shortened: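 Ratio of human dUTPase Ki to P. falciparum dUTPase Ki. Both Ki values came from stopped-flow pH-indicator assays following dUTP hydrolysis, with Ki derived from the dependence of apparent KM on inhibitor concentration.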

dUTP pyrophosphatase [4] = biological target: T3, dUTP pyrophosphatase (Leishmania major, UniProt O15826); experiment: Inhibitory constant against Leishmania major deoxyuridine 5'-triphosphate nucleotidohydrolase
T3 sequence (O15826 whole entry): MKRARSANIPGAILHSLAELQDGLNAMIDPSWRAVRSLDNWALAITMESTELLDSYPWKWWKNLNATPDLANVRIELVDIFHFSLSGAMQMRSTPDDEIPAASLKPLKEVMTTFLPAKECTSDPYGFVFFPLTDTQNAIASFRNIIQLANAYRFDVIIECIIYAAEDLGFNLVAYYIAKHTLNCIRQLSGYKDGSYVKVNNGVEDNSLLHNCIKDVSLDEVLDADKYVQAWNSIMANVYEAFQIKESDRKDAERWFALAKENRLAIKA

Plasmodium falciparum = experiment: In vitro inhibitory activity against Plasmodium falciparum as [3H]hypoxanthine (50 uL) incorporation at 37C; format: functional, organism-based
dUTP pyrophosphatase [5] = biological target: T4, dUTP pyrophosphatase (Plasmodium falciparum 3D7, UniProt Q8II92); experiment: Inhibitory constant against Plasmodium falciparum deoxyuridine 5'-triphosphate nucleotidohydrolase expressed in Escherichia coli BL21 (DE3) cells
T4 sequence (Q8II92 whole entry): T2 sequence (whole entry)
Procedure, shortened: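 Recombinant PfdUTPase expressed in E. coli BL21(DE3) and purified by phosphocellulose and gel filtration to ~96% purity. Continuous stopped-flow assay following proton release with cresol red/bicine (50:2000 µM, 573 nm). Mix: 30 nM enzyme, 50 µM dUTP, 5 mM MgCl2, 2.5 mM DTT, 1.25 mg/mL BSA, 100 mM KCl. KMapp from integrated Michaelis-Menten fits, plotted against [I] to give Ki.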

SMILES | Ki [1] [µM] | IC50 (L6) [µM] | IC50 [2] [µM] | IC50 (Leishmania donovani) [µM] | IC50 (Trypanosoma cruzi) [µM] | SI [3] | Ki (dUTP pyrophosphatase [4]) [µM] | IC50 (Plasmodium falciparum) [µM] | Ki (dUTP pyrophosphatase [5]) [µM]
CC(C)(C)[Si](C)(C)O[C@H]1C[C@H](n2ccc(=O)[nH]c2=O)O[C@@H]1COC(c1ccccc1)(c1ccccc1)c1ccccc1 | > 1000 | > 154 | 25 | 17 | 247 | > 1.9 | 454 | 1 | 515
CC(C)[Si](OC[C@H]1O[C@@H](n2ccc(=O)[nH]c2=O)C[C@@H]1O)(C(C)C)C(C)C | > 1000 | 25 | 8 | – | 58 | > 4 | > 1000 | > 13 | 227
O=c1ccn(C2CC(F)C(COC(c3ccccc3)(c3ccccc3)c3ccccc3)O2)c(=O)[nH]1 (stereo not given) | 457 | 35 | 47 | – | 29 | 91 | 177 | 2 | 5
CC(=O)OC[C@H]1O[C@@H](n2ccc(=O)[nH]c2=O)C[C@@H]1O | > 1000 | 64 | 13 | > 111 | 273 | > 3 | > 1000 | > 19 | 294
O=c1ccn([C@H]2C[C@H](F)[C@@H](CO)O2)c(=O)[nH]1 | – | > 391 | 100 | > 391 | > 130 | – | – | > 21 | –
CCCCC(=O)NCC1OC(n2ccc(=O)[nH]c2=O)CC1O (stereo not given) | > 1000 | > 289 | 149 | > 97 | > 289 | > 5 | > 1000 | > 16 | 189
O=c1ccn(C2C=CC(CO[Si](c3ccccc3)(c3ccccc3)c3ccccc3)O2)c(=O)[nH]1 (stereo not given) | > 1000 | 85 | 1.6 | 13 | 42 | > 769 | 350 | 1 | 1.3
NS(=O)(=O)NC(=O)OCC1C=CC(n2ccc(=O)[nH]c2=O)O1 (stereo not given) | 799 | 262 | 40 | > 90 | > 270 | 9.7 | > 1000 | > 150 | 82
CCOP(=O)(CC(=O)OC[C@H]1O[C@@H](n2ccc(=O)[nH]c2=O)C[C@@H]1O)OCC | > 1000 | 168 | 123 | > 74 | > 222 | > 8 | > 1000 | 98 | 123
O=c1ccn([C@H]2C[C@H](O)[C@@H](COP(=O)(Oc3ccccc3)Oc3ccccc3)O2)c(=O)[nH]1 | 135 | > 196 | 52 | > 65 | > 196 | 0.6 | > 1000 | > 11 | 238
O=c1ccn(C2CC(F)C(CNC(c3ccccc3)(c3ccccc3)c3ccccc3)O2)c(=O)[nH]1 (stereo not given) | > 1000 | 30 | 3.6 | > 63 | 47 | > 83 | > 1000 | 5.3 | 12
CC(C)(C)[Si](C)(C)O[C@H]1C[C@H](n2ccc(=O)[nH]c2=O)O[C@@H]1COP(=O)(Oc1ccccc1)Oc1ccccc1 | > 1000 | > 157 | 12 | > 17 | 10 | > 1.7 | 116 | 6 | 597
CCCCC(=O)OC[C@H]1O[C@@H](n2ccc(=O)[nH]c2=O)C[C@@H]1O | > 1000 | > 289 | 147 | 96 | > 284 | > 4 | > 1000 | > 16 | 228
O=c1ccn(C2CC(O)C(CNP(=O)(Oc3ccccc3)Oc3ccccc3)O2)c(=O)[nH]1 (stereo not given) | > 1000 | > 196 | > 196 | > 65 | > 65 | > 38 | > 1000 | > 11 | 26
CC(C)(C)[Si](C)(C)O[C@H]1C[C@H](n2ccc(=O)[nH]c2=O)O[C@@H]1CO | 119 | > 263 | 83 | > 88 | > 263 | 0.2 | 114 | > 15 | 648
CC(C)(C)[Si](C)(C)OC1CC(n2ccc(=O)[nH]c2=O)OC1CNC(c1ccccc1)(c1ccccc1)c1ccccc1 (stereo not given) | > 1000 | 7.8 | 2.7 | – | 97 | > 3 | > 1000 | 1.8 | 313
Cc1ccc(S(=O)(=O)NCC2OC(n3ccc(=O)[nH]c3=O)CC2O)cc1 (stereo not given) | > 1000 | > 236 | 102 | > 79 | > 236 | – | > 1000 | > 13 | > 1000
